# Data published in ChEMBL document CHEMBL1148952, “A new ene-triyne antibiotic from the fungus Baeospora myosura” (2004).
# Activity calls are given as the source filed them. The calls are words filed in the database; no cut-off is given here.
# Tests used:
# Staphylococcus aureus [1] = assay: Antimicrobial activity against methicillin-sensitive Staphylococcus aureus after 20 hrs; assay type: functional
# In short: (§1)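 Broth MIC determination in cation-adjusted Mueller-Hinton broth, inoculum 10^5 cfu/mL, incubated 35 °C for 20 h.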
# Staphylococcus aureus [2] = assay: Antimicrobial activity against methicillin-sensitive Staphylococcus aureus after 20 hrs in presence of 50% serum; assay type: functional
# Staphylococcus aureus [3] = assay: Antimicrobial activity against methicillin-resistant Staphylococcus aureus after 20 hrs; assay type: functional; in short: as §1
# Staphylococcus aureus [4] = assay: Antimicrobial activity against methicillin-resistant coagulase negative Staphylococcus aureus after 20 hrs; assay type: functional; in short: as §1
# Enterococcus faecalis = assay: Antimicrobial activity against vancomycin-sensitive Enterococcus faecalis after 20 hrs; assay type: functional
# In short: (§2)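 Broth MIC in cation-adjusted Mueller-Hinton broth. Inoculum 10^5 cfu/mL, incubated 35 °C for 20 h. Test material was held as a DMSO stock, with concentration set by UV absorbance at 325 nm of a MeOH dilution (ε = 2 × 10^4 M-1 cm-1).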
# Enterococcus faecium = assay: Antimicrobial activity against vancomycin-resistant Enterococcus faecium after 20 hrs; assay type: functional; in short: as §1
# Streptococcus pneumoniae [5] = assay: Antimicrobial activity against Streptococcus pneumoniae after 20 hrs; assay type: functional
# In short: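 MIC by broth dilution in cation-adjusted Mueller-Hinton broth with 2.5% lysed horse blood. Inoculum 10^5 cfu/mL, 35 °C for 20 h. DMSO stock quantified by UV absorbance at 325 nm.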
# Streptococcus pneumoniae [6] = assay: Antimicrobial activity against penicillin-resistant Streptococcus pneumoniae after 20 hrs; assay type: functional
# In short: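 Broth MIC determination in cation-adjusted Mueller-Hinton broth supplemented with 2.5% lysed horse blood, inoculum 10^5 cfu/mL, incubated 35 °C for 20 h.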
# Streptococcus pyogenes = assay: Antimicrobial activity against Streptococcus pyogenes after 20 hrs; assay type: functional
# Priestia megaterium = assay: Antimicrobial activity against Bacillus megaterium after 20 hrs; assay type: functional; in short: as §2
# Haemophilus influenzae = assay: Antimicrobial activity against Haemophilus influenzae after 20 hrs; assay type: functional
# In short: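 Haemophilus Test medium broth MIC. Inoculum 10^5 cfu/mL, incubated 35 °C for 20 h. Compound supplied from a DMSO stock quantified by UV absorbance at 325 nm.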
# Escherichia coli = assay: Antimicrobial activity against Escherichia coli after 20 hrs; assay type: functional; in short: as §2
# Pseudomonas aeruginosa = assay: Antimicrobial activity against Pseudomonas aeruginosa after 20 hrs; assay type: functional; in short: as §2
# Klebsiella pneumoniae = assay: Antimicrobial activity against Klebsiella pneumoniae after 20 hrs; assay type: functional; in short: as §2
# Candida albicans = assay: Antimicrobial activity against Candida albicans after 24 hrs; assay type: functional
# In short: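 Yeast MIC in RPMI 1640. Inoculum 10^3 cfu/mL, incubated 35 °C for 24 h. Compound supplied from a DMSO stock quantified by UV absorbance at 325 nm.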
# [7] = system: coagulase-negative Staphylococcus; assay: Antimicrobial activity against methicillin-resistant coagulase negative Staphylococcus after 20 hrs
SMILES,Activity (Staphylococcus aureus [1]),Activity (Staphylococcus aureus [2]),Activity (Staphylococcus aureus [3]),Activity (Staphylococcus aureus [4]),MIC (Staphylococcus aureus [1]) [µg/mL],MIC (Staphylococcus aureus [2]) [µg/mL],MIC (Staphylococcus aureus [3]) [µg/mL],MIC (Enterococcus faecalis) [µg/mL],MIC (Enterococcus faecium) [µg/mL],MIC (Streptococcus pneumoniae [5]) [µg/mL],MIC (Streptococcus pneumoniae [6]) [µg/mL],MIC (Streptococcus pyogenes) [µg/mL],MIC (Priestia megaterium) [µg/mL],MIC (Haemophilus influenzae) [µg/mL],MIC (Escherichia coli) [µg/mL],MIC (Pseudomonas aeruginosa) [µg/mL],MIC (Klebsiella pneumoniae) [µg/mL],MIC (Candida albicans) [µg/mL],MIC [7] [µg/mL]
CC(=O)Nc1ccc(C(=O)O)cc1,inactive,inactive,inactive,inactive,–,–,–,–,–,–,–,–,–,–,–,–,–,–,–
C#CC#CC#C/C=C/C(=O)Nc1ccc(C(=O)O)cc1,–,–,–,–,0.0005,16,0.001,0.12,0.015,8,16,0.008,4,0.5,32,> 32,> 32,> 32,0.0005
CCCCCCCCC(=O)Nc1ccc(C(=O)O)cc1,inactive,inactive,inactive,inactive,–,–,–,–,–,–,–,–,–,–,–,–,–,–,–
